Measurements: PMC8882712 (Cell chemical biology, 2021)

Assays:
[1] = system: EOL-1 and MM1.S cells; test: Colony formation assay; format: cell-based, human; conditions: 2.5 μM
Procedure, shortened: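 20,000 cells per well were plated in triplicate. Medium containing compound or vehicle was replaced every four days. After 4 weeks, wells were stained with 100 μg/mL iodonitrotetrazolium chloride, and colonies were counted after overnight incubation.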

[2] = system: EOL-1, RS4;11 and MM1.S cells; test: Cell growth inhibition assay; format: cell-based, human; conditions: for EC50: Homo sapiens, 192 h, read-out: EC50 (growth inhibition)
Procedure, shortened: (§1)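 Cells were kept in RPMI 1640 with 10% FBS and 1% penicillin/streptomycin. 0.5 million cells per well were seeded in triplicate and treated with various final compound concentrations, with compound-containing medium renewed every two days. Cultures were diluted to stay below 1×10^6/mL and counted automatically every two days. EC50 came from nonlinear regression over at least three experiments, given as mean ± SD.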

[3] = system: cancer cells; conditions: ref Bottcher et al., 2019; cited from earlier work
[4] = biological target: T1, NSD3S (Homo sapiens, UniProt Q9BZ95); test: Immunoblotting for NSD3S in 293FT cells; format: cell-based; conditions: 48-hour treatment; for NSD3 degradation (immunoblot): 293FT cells, indicated concentrations
T1 sequence (Q9BZ95 1-645 isoform Q9BZ95-3): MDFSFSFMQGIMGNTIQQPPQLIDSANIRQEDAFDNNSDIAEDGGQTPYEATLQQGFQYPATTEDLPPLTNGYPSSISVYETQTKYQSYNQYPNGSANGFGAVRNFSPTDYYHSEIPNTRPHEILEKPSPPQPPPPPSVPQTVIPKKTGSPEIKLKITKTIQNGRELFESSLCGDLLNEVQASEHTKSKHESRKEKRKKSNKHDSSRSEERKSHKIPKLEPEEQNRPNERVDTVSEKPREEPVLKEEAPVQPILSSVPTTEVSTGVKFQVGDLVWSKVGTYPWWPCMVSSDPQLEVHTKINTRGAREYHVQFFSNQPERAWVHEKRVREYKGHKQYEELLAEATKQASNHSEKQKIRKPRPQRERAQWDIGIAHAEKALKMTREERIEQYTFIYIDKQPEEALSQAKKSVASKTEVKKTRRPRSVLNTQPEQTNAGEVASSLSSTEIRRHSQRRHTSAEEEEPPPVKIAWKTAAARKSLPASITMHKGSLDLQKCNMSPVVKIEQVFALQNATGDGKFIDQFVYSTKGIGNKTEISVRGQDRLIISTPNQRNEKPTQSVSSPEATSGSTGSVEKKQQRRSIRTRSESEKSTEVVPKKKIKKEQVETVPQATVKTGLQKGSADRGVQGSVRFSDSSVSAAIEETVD
Procedure, shortened: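 293FT cells were grown in DMEM with 10% FBS and 1% penicillin/streptomycin. NSD3 was detected by western blot with rabbit anti-NSD3 antibody, using rabbit anti-GAPDH as loading control and HRP-linked secondary antibodies.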

[5] = system: EOL-1 cells; test: Mass spectrometry-based global proteomic profiling; format: cell-based, human; conditions: 2.5 μM, 30 hours, more than 5,000 proteins detected
[6] = system: EOL-1 and MM1.S cells; test: Apoptosis induction; format: cell-based, human; conditions: 2.5 μM, four-day treatment
Procedure, shortened: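 EOL-1 and MM1.S cells were grown in RPMI 1640 with 10% FBS and 1% penicillin/streptomycin. Lines were authenticated by genetic fingerprinting and screened monthly for mycoplasma. Apoptosis was assessed by western blot with rabbit anti-cleaved caspase-3 and anti-cleaved caspase-7 antibodies, detected with an HRP-linked anti-rabbit IgG secondary.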

[7] = system: cMyc; test: Immunoblotting for cMyc protein levels; format: cell-based, human
Procedure, shortened: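 cMyc was detected by western blot with rabbit anti-cMyc antibody, using rabbit anti-GAPDH as loading control. VHL status was checked with mouse anti-VHL. VHL was knocked out by CRISPR/Cas9 and compared with WT cells. EOL-1 and MM1.S cells were grown in RPMI 1640 and 293FT cells in DMEM, each with 10% FBS and 1% penicillin/streptomycin.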

[8] = system: K562 cells; test: Cell growth inhibition assay in K562 cells; format: cell-based, human; conditions: 2.5 μM, ten days
Procedure, shortened: as §1

[9] = biological target: T2, NSD3 (Homo sapiens, UniProt Q9BZ95); test: Ubiquitination assay of Flag-tagged NSD3S in 293FT cells; format: cell-based; conditions: 293FT cells expressing Flag-tagged NSD3S, 48-hour treatment
T2 sequence (Q9BZ95 1-645 isoform Q9BZ95-3): T1 sequence (Q9BZ95 1-645 isoform Q9BZ95-3)

[10] = system: cMyc; test: cMyc ubiquitination assay in EOL-1 cells; format: cell-based, human; conditions: 2.5 μM, 48-hour treatment
Procedure, shortened: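 Lysates were heat-denatured 5 min at 95°C, diluted with EBC, sonicated and cleared. Immunoprecipitation with antibody ran overnight at 4°C, then protein A/G magnetic beads for 3 h at 4°C. Blots were probed with mouse anti-ubiquitin.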

[11] = system: CBLB, IFITM1, SELL and MAP7; test: RT-qPCR and western blots of NSD3-upregulated gene targets; format: cell-based, human; conditions: EOL-1 or MM1.S cells, 2.5 μM, 48 hours, compared to BI-9321 and MS9715N
Procedure, shortened: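 For mRNA, RT-qPCR relative expression was calculated by the 2−ΔΔCT method and normalized to the mean of beta-actin. For protein, western blots used rabbit anti-CBLB and rabbit anti-IFITM1 antibodies with rabbit anti-GAPDH as loading control. Cells were grown in RPMI 1640 with 10% FBS.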

[12] = biological target: T2, NSD3; test: Immunoblotting for NSD3 degradation in hematological cancer cells; format: cell-based
[13] = biological target: T3, NSD3 PWWP1 domain (Homo sapiens, UniProt Q9BZ95); test: Isothermal titration calorimetry; format: binding
T3 sequence (Q9BZ95 247-402): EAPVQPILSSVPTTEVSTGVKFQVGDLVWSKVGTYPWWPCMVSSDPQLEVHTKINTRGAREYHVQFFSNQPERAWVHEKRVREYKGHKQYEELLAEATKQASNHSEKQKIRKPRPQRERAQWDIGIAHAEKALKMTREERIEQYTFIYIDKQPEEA

In the case of Cc1cc(CN)cc(C)c1-c1ncn(C)c1-c1ccnc2cc(F)ccc12 [BI-9321, reference compound], the colony-forming capabilities [1] is listed as “little or no effect”, the EC50 [2] is listed as greater than 10 µM and the “killing of cancer cells” value [3] is listed as “does not lead to effective killing of cancer cells”.

For Cc1cc(CNCCCC(=O)NCCOCCOCCNc2cccc3c2C(=O)N(C2CCC(=O)NC2=O)C3=O)cc(C)c1-c1ncn(C)c1-c1ccnc2cc(F)ccc12 (stereo not drawn) [Compound 1, N-(2-(2-(2-((2-(2,6-dioxopiperidin-3-yl)-1,3-dioxoisoindolin-4-yl)amino)ethoxy)ethoxy)ethyl)-4-((4-(5-(7-fluoroquinolin-4-yl)-1-methyl-1H-imidazol-4-yl)-3,5-dimethylbenzyl)amino) butanamide], the “NSD3 degradation (immunoblot)” value [4] was “failed to degrade NSD3”.

With Cc1cc(CNCCCC(=O)NCCCCCNc2cccc3c2C(=O)N(C2CCC(=O)NC2=O)C3=O)cc(C)c1-c1ncn(C)c1-c1ccnc2cc(F)ccc12 (stereo not drawn) [Compound 2, N-(5-((2-(2,6-dioxopiperidin-3-yl)-1,3-dioxoisoindolin-4-yl)amino)pentyl)-4-((4-(5-(7-fluoroquinolin-4-yl)-1-methyl-1H-imidazol-4-yl)-3,5-dimethylbenzyl)amino)butanamide] the “NSD3 degradation (immunoblot)” value [4] was “failed to degrade NSD3”.

For Cc1cc(CNCCCC(=O)NCCCCCCCCC(=O)N[C@H](C(=O)N2C[C@H](O)C[C@H]2C(=O)NCc2ccc(-c3scnc3C)cc2)C(C)(C)C)cc(C)c1-c1ncn(C)c1-c1ccnc2cc(F)ccc12 [Compound 5, (2S,4R)-1-((S)-2-(9-(4-((4-(5-(7-fluoroquinolin-4-yl)-1-methyl-1H-imidazol-4-yl)-3,5-dimethylbenzyl)amino)butanamido)nonanamido)-3,3-dimethylbutanoyl)-4-hydroxy-N-(4-(4-methylthiazol-5-yl)benzyl)pyrrolidine-2-carboxamide], the “NSD3 degradation (immunoblot)” value [4] was “clearly induced NSD3 degradation at 10–40 μM”.

In the case of Cc1cc(CNCCCC(=O)NCCCCNC(=O)C[C@H](NC(=O)[C@@H]2C[C@@H](O)CN2C(=O)[C@@H](NC(=O)C2(F)CC2)C(C)(C)C)c2ccc(-c3scnc3C)cc2)cc(C)c1-c1ncn(C)c1-c1ccnc2cc(F)ccc12 [Compound 6, (2S,4R)-1-((S)-2-(1-fluorocyclopropane-1-carboxamido)-3,3-dimethylbutanoyl)-N-((S)-3-((4-(4-((4-(5-(7-fluoroquinolin-4-yl)-1-methyl-1H-imidazol-4-yl)-3,5-dimethylbenzyl)amino)butanamido)butyl)amino)-1-(4-(4-methylthiazol-5-yl)phenyl)-3-oxopropyl)-4-hydroxypyrrolidine-2-carboxamide], the “NSD3 degradation (immunoblot)” value [4] is reported as “did not lead to effective degradation of NSD3”.

With Cc1cc(CNCCCC(=O)NCCCCCCCCC(=O)N[C@H](C(=O)N2C[C@H](O)C[C@H]2C(=O)N[C@@H](C)c2ccc(-c3scnc3C)cc2)C(C)(C)C)cc(C)c1-c1ncn(C)c1-c1ccnc2cc(F)ccc12 [MS9715, (2S,4R)-1-((S)-2-(9-(4-((4-(5-(7-fluoroquinolin-4-yl)-1-methyl-1H-imidazol-4-yl)-3,5-dimethylbenzyl)amino)butanamido)nonanamido)-3,3-dimethylbutanoyl)-4-hydroxy-N-((S)-1-(4-(4-methylthiazol-5-yl)phenyl)ethyl)pyrrolidine-2-carboxamide] the colony-forming capabilities [1] was “drastically decreased colony-forming capabilities”, the “proteome-wide selectivity (significantly downregulated proteins)” value [5] was “NSD3 was the only protein showing significant downregulation” and the induction of apoptosis [6] was “induced a prominent increase of apoptosis”. For the same compound, the “NSD3 degradation in VHL knockout cells” value ([4]; 293FT cells with CRISPR/Cas9-mediated KO of VHL vs WT) was “abrogated the MS9715-mediated NSD3 degradation”, the “protein levels of cMyc” value ([7]; EOL-1 and MM1.S cells, 2.5 μM, 48 hours) was “significant decrease in the protein levels of cMyc” and the “cMyc depletion in VHL-deficient cells” value ([7]; VHL-deficient EOL-1 and 293FT cells relative to WT, 48-hour treatment) was “almost completely diminished”. The growth inhibitory activity [8] was “little growth inhibitory effect”, the “ubiquitination of cellular NSD3” value [9] was “induced ubiquitination of cellular NSD3 in a concentration-dependent manner” and the “ubiquitination of cellular cMyc” value [10] was “significantly enhanced”. For the same compound, the growth inhibitory activity ([2]; 2.5 μM, ten days, EOL-1, MM1.S and RS4;11 cells) was “effectively inhibited the growth”, the EC50 [2] was 2 to 4 µM and the “suppression of expression of CBLB, IFITM1, SELL and MAP7” value [11] was “superior effect”. For the same compound, the “concentration-dependent depletion of cellular NSD3S” value ([12]; EOL-1, MM1.S and MOLM13 cells, 48-hour treatment) was “concentration-dependent depletion of cellular NSD3S”, the “depletion of NSD3S and NSD3L isoforms” value ([12]; EOL-1 and MM1.S cells) was “led to depletion of both NSD3S and NSD3L isoforms” and the “time-dependent NSD3S degradation” value ([12]; EOL-1 and MM1.S cells, 2.5 μM) was “significant degradation occurring at as early as 24 hours”. The Dmax ([12]; MOLM-13, read-out: maximum degradation (Dmax)) was greater than 80% and the DC50 ([12]; read-out: half-maximal degradation concentration (DC50), MOLM13 cells, 48-hour treatment, mean ± SD from three independent experiments) was 4.9 ± 0.4 µM.

In the case of Cc1cc(CNCCCC(=O)NCCCCCCCCC(=O)N[C@H](C(=O)N2C[C@@H](O)C[C@@H]2C(=O)N[C@@H](C)c2ccc(-c3scnc3C)cc2)C(C)(C)C)cc(C)c1-c1ncn(C)c1-c1ccnc2cc(F)ccc12 [MS9715N, (2R,4S)-1-((S)-2-(9-(4-((4-(5-(7-fluoroquinolin-4-yl)-1-methyl-1H-imidazol-4-yl)-3,5-dimethylbenzyl)amino)butanamido)nonanamido)-3,3-dimethylbutanoyl)-4-hydroxy-N-((S)-1-(4-(4-methylthiazol-5-yl)phenyl)ethyl)pyrrolidine-2-carboxamide], the Kd [13] is reported as 1.62 ± 0.33 µM, the colony-forming capabilities [1] is reported as “little or no effect” and the EC50 [2] is reported as greater than 10 µM.
